KCNQ1 block = inhibitors of human KCNQ1 channel, primary screen, cell-based, thallium flux, high-throughput; B-score at 10 µM; AID 2642, 2010; CHO-K1 KCNQ1, FluxOR thallium flux fluorescence; stronger effect = higher value; Potassium voltage-gated channel subfamily KQT member 1 (Homo sapiens), P51787; 310,000 tested, 1.3% active;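 active means compounds whose thallium flux B-score, printed positive for inhibition, exceeds three library SD while starting fluorescence stays within three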;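 further: channel opened by potassium depolarization with thallium stimulus after 20 min compound exposure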
KCNK9 inh = KCNK9 potassium channel inhibitors, primary screen, HEK293 cells, thallium flux; AID 488922, 2010; 310,000 tested, 1.2% active; FluxOR thallium flux fluorescence; stronger effect = lower value; B-score at 10 µM;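 active means ratio B-score over 3 SD below the library mean, with starting fluorescence within 5 SD of its mean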;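 further: negative B-score means less thallium flux so channel inhibition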
KCNK3 inh = human KCNK3 channel inhibitors, primary screen, CHO cells, FluxOR thallium flux, B-score. AID 602410, 2012. 340,000 tested, 0.84% active. Potassium channel subfamily K member 3 (Homo sapiens), O14649. B-score at 10 µM. FluxOR fluorescence; stronger effect = lower value;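 active means B-score under library mean minus 4 SD, starting fluorescence ratio at most library mean plus 5 SD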;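 further: more negative B-score means stronger inhibition of thallium flux through KCNK3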
hERG rescue = hERG rescue from dofetilide block, primary screen, cell-based, CHO-hERG, FluxOR thallium flux, dofetilide IC70; Voltage-gated inwardly rectifying potassium channel KCNH2 (Homo sapiens), Q12809; dofetilide IC70 present; activation (rescue from dofetilide block), less the hit threshold, % at 10 µM; 310,000 tested, 0.51% active;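 active means activation above the mean of controls blocked by dofetilide plus 5 SD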;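 further: thallium influx through hERG after potassium depolarization seen as dye fluorescence rise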
Kir21 inh = inhibitors of mouse Kir2.1 inward-rectifier potassium channel; Inward rectifier potassium channel 2 (Mus musculus), P35561; HEK293-Kir2.1, FluxOR thallium flux fluorescence; stronger effect = lower value; B-score at 10 µM; 310,000 tested, 0.85% active;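 active means fluorescence ratio B-score at or below minus 3 SD of library scores, with starting-brightness B-score within 2 SD, cut at about -4.2 in these data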;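 further: channel flux triggered by added potassium and thallium sulfate stimulus; B-score of peak minus minimum fluorescence over baseline after thallium stimulus; more negative B-score means stronger Kir2.1 block with less thallium influx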
Target sequence (P35561 whole entry, looked up): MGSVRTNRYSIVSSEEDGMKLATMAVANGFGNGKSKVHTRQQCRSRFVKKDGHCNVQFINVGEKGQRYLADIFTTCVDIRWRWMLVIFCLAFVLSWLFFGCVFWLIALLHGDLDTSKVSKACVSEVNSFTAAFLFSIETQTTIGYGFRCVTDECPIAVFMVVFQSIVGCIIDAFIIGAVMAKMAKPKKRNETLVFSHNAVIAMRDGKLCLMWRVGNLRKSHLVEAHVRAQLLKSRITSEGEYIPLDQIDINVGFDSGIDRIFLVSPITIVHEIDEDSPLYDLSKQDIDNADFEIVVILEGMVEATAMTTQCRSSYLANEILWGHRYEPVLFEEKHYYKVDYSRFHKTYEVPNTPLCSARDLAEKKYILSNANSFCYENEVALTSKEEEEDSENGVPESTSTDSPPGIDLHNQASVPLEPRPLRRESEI
KCNQ1 act = potentiators or activators of KCNQ1 channel, primary screen, cell-based, thallium flux, high-throughput; CHO-K1 KCNQ1, thallium flux FluxOR fluorescence; stronger effect = higher value; B-score at 10 µM; 310,000 tested, 0.35% active;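 active means fluorescence ratio B-score, a plate-corrected score, at least three library SD, with initial intensity B-score within 5 SD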
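assay system = KCNQ1-transfected CHO-K1 cells | medium = assay buffer with matched DMSO | probe or stimulus = depolarizing K+/Tl+ stimulus, K2SO4 and Tl2SO4 each 12.5 mM in 5x stock | dosing = single dose | incubation = dye 90 min, compound 20 min, room temperature | detection = kinetic FluxOR fluorescence, 10 s baseline plus 110 s post-stimulus | evaluation = ratio B score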
KCNK9 inh conf = KCNK9 potassium channel inhibitors, confirmation, HEK293 cells, thallium flux, duplicate | shares compounds with KCNK9 inh | FluxOR thallium flux fluorescence | inhibition, % at 10 µM | 4,900 tested, 43% active;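 active means thallium signal inhibited by more than 5 SD of the compound-free buffer control wells, on both duplicate plates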;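 further: 0% = assay buffer control wells without compound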
Kir2-1 spec = mouse Kir2.1 channel inhibition, confirmation, selectivity assay for KCNK9 modulator project, cell-based, HEK293, thallium flux | inhibition, % at 10 µM | shares compounds with KCNK9 inh | 4,900 tested, 4% active | Kir2.1 cells, FluxOR thallium flux fluorescence;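 active means thallium signal drop more than 5 SD beyond the mean of the no-compound control wells, seen in both duplicate plates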;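 further: signal is fluorescence rise after thallium addition divided by baseline fluorescence; plate controls were assay buffer only for no effect and full block by chlorpromazine control for full effect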
KCNK9 uninduced = thallium flux in non-induced HEK293 cells, confirmation, counter-screen for KCNK9 inhibitor project, cell-based, second counter screen, non-induced KCNK9-HEK293. FluxOR thallium flux. shares compounds with KCNK9 inh. AID 492997, 2010. 4,900 tested, 40% active. inhibition, % at 10 µM;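 active means thallium signal drop beyond 5 SD of the untreated control mean, on both duplicate plates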;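 further: plate controls were buffer only IC0 wells for no effect and SID17386958 at its maximal inhibitory level for full effect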
Starred values were filed as active, the others as inactive; i = inactive; x = no result shown. Hits are enriched below; roughly 3.7% of the tested compounds scored in any of these assays.

SMILES	KCNQ1 block	KCNK9 inh	KCNK3 inh	hERG rescue	Kir21 inh	KCNQ1 act	KCNK9 inh conf	Kir2-1 spec	KCNK9 uninduced
O=C(c1cccc(S(=O)(=O)N2CCc3ccccc3C2)c1)N1CCN(c2ccccc2)CC1	i	i	i	-6	-0.18	i	x	x	x
COc1cc(N/N=C/c2ccc(N(C)C)cc2)ncn1	i	i	i	-10	1.3	i	x	x	x
CCN(CC)CCOc1ccc(/C(=C(\Cl)c2ccccc2)c2ccccc2)cc1	11*	i	i	-34	-0.84	i	i	i	i
COc1ccc(S(=O)(=O)N2CCOCC2)cc1NC(=O)CSc1nnc(C2CC2)n1N	i	i	i	-9	2.6	i	x	x	x
O=C1c2ccccc2C2=Nc3ccccc3SC(c3cccc(F)c3)C12 (stereo not drawn)	i	-15*	i	-4	-1.1	i	56%*	i	56%*
Cc1ccc2[nH]c(O)c(N=NC(N)=S)c2c1	i	i	i	-8	-0.08	i	x	x	x
Cc1ccc(S(=O)(=O)Oc2ccc(/C=C3/C(=N)N4C(=NC3=O)SN=C4S(C)(=O)=O)cc2)cc1	i	i	i	-13	0.02	i	x	x	x
O=[N+]([O-])c1ccc(Cl)cc1CNc1ccc(F)c(F)c1	i	-8.5*	i	-12	-1.5	i	33%*	i	27%*
CN(C)CC(O)COc1cccc(OCC(O)CN(C)C)c1 (stereo not drawn)	i	i	i	-5	-0.19	i	x	x	x
CC[C@@]1(C(=O)OC)N[C@H](CN(C)C(=O)c2ccc(F)cc2)[C@@H]2C(=O)N(Cc3ccccc3)C(=O)[C@@H]21	x	x	i	x	x	x	x	x	x
CC(Sc1cccc[n+]1[O-])C(=O)Nc1cccc([N+](=O)[O-])c1 (stereo not drawn)	i	i	i	-4	0.01	i	x	x	x
COC(=O)c1cccc(NC(=O)CN2CCc3ccccc3C2)c1	i	i	i	-7	-0.1	i	x	x	x
C#CCCOC(=O)N1C2=NC(C(=O)OC)=C(C(=O)OC)[C@@H]3N(C)c4ccccc4[C@]23C[C@H]1C(=O)OC	i	i	i	-9	0.31	i	x	x	x
COc1ccc(/C=C2/C(=O)ON=C2C)cc1Cl	i	i	i	-1	0.34	i	x	x	x
CC(=O)N1c2ccc(S(=O)(=O)NCC3CCC(C(=O)N4CC(C)CC(C)C4)CC3)cc2CC1C (stereo not drawn)	i	i	i	-14	0.66	i	x	x	x
CCCCOc1ccccc1NC(=O)c1scc2c1OCCO2	i	-12*	i	-20	0.21	i	48%*	i	36%*
O=C(CSc1n[nH]c(-c2ccccc2Cl)n1)NCc1cccc(C(=O)O)c1	i	i	i	-6	-0.64	i	x	x	x
CSc1ccccc1NC(=O)Cc1ccccc1	i	i	i	-13	-0.43	i	x	x	x
O=C(c1cc(COc2ccc(F)cc2F)on1)N1CCCC(c2ccccc2)C1 (stereo not drawn)	i	i	i	-8	0.3	i	i	i	36%*
CC(=O)c1c(C)[nH]c(C(=O)Nc2ccc(C)c(S(=O)(=O)N(C)C)c2)c1C	i	i	i	-6	-5.3	i	x	x	x
Cc1ccc(CN2CCc3c(OCc4ccc(F)cc4)cccc3C2=O)cc1	i	-13*	i	-11	-1.8	i	71%*	i	42%*
COc1cccc(CN(C)C(=O)C23CC4CC(CC(C4)C2)C3)c1	i	i	i	-8	-1.4	i	x	x	x
O=C(N/N=C/c1ccc(Cl)cc1)c1cc(-c2cccnc2)nc2ccccc12	i	i	i	-4	0.26	i	x	x	x
CCOC(=O)c1ccc(NC(=S)NCCCN2CCCCC2)cc1	i	i	i	-11	-1.9	i	x	x	x
O=C(c1cc([N+](=O)[O-])ccc1Cl)N1c2ccccc2Sc2ccccc21	i	-12*	i	-12	-0.73	i	61%*	i	45%*
SMILES	KCNQ1 block	KCNK9 inh	KCNK3 inh	hERG rescue	Kir21 inh	KCNQ1 act	KCNK9 inh conf	Kir2-1 spec	KCNK9 uninduced
O=C(CC(CC(=O)c1ccccc1)c1ccncc1)c1ccccc1	x	x	i	x	x	x	x	x	x
CN(c1cccc(NC(=O)COc2ccc(Cl)cc2Cl)c1)S(C)(=O)=O	i	i	i	-9	0.99	i	x	x	x
COc1ccc(C2=NS(=O)(=O)N(C)C(C(=O)Nc3ccc(C)cc3)=C2)cc1	i	i	i	-9	0.2	i	x	x	x
NNC(=O)c1ccc(N2CCc3ccccc32)c([N+](=O)[O-])c1	i	i	i	-10	1.3	i	x	x	x
CC1CCc2c(sc3nn[nH]c(=O)c23)C1 (stereo not drawn)	i	i	i	-10	0.01	i	x	x	x
CCCC(=O)N(CCN(Cc1ccccc1)C(=O)CCC)Cc1ccccc1	i	i	i	-12	-2.1	i	x	x	x
COc1ccc(N=C2SC(CC(=O)Nc3ccccc3)C(=O)N2Cc2ccccn2)cc1 (stereo not drawn)	i	i	i	-9	0.31	i	x	x	x

Source: PubChem (Johns Hopkins Ion Channel Center)
